pIC50: −log10 of the molar value.
How the values were obtained:
Cannabinoid receptor 1 [1] = target: T1, Cannabinoid receptor 1 (Homo sapiens, UniProt P21554); assay: Antagonist activity at human CB1 receptor expressed in CHO-RD-HGA16 cells assessed as inhibition of CP55940-induced calcium mobilization incubated for 15 mins prior to CP55940 addition by FLIPR assay; assay type: functional, cell-based
[2] = target: Cannabinoid receptor 2 (Homo sapiens) (UniProt P34972); assay: Antagonist activity at human CB2 receptor expressed in CHO-RD-HGA16 cells assessed as inhibition of CP55940-induced calcium mobilization at 10 uM incubated for 15 mins prior to CP55940 addition by FLIPR assay; assay type: functional, cell-based
Cannabinoid receptor 1 [3] = target: T1, Cannabinoid receptor 1; assay: Agonist activity at human CB1 receptor expressed in CHO-RD-HGA16 cells at 10 uM after 15 mins by FLIPR assay relative to CP55940; assay type: cell-based
Outline: (§1)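 Stably transfected CHO-RD-HGA16 cells (human CB1, or CB2 for line 2) seeded the day before (CB1 25,000, CB2 30,000 cells/well), cultured overnight at 37°C, 5% CO2. Loaded 45 min at 37°C with Calcium 5 dye in HBSS/20 mM HEPES/2.5 mM probenecid, pH 7.4.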

[4] = target: Cannabinoid receptor 2 (Homo sapiens) (UniProt P34972); assay: Agonist activity at human CB2 receptor expressed in CHO-RD-HGA16 cells at 10 uM after 15 mins by FLIPR assay relative to CP55940; assay type: cell-based; outline: as §1
Cannabinoid receptor 1 [5] = target: T1, Cannabinoid receptor 1; assay: Allosteric modulation of human CB1 receptor expressed in CHO-RD-HGA16 cells assessed as reduction of CP55940 Emax by calcium mobilization assay; assay type: functional, cell-based
Outline: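 CB1-expressing CHO-RD-HGA16 cells seeded at 25,000/well the previous day and loaded with Calcium 5 dye for 45 min at 37°C (HBSS, 20 mM HEPES, 2.5 mM probenecid, pH 7.4). Pretreated 15 min at 37°C with a single concentration of test compound, then serial dilutions of CP55,940 added on FLIPR Tetra. Fluorescence plotted against agonist concentration.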

Chain of Cannabinoid receptor 2 (Homo sapiens) (P34972 whole entry): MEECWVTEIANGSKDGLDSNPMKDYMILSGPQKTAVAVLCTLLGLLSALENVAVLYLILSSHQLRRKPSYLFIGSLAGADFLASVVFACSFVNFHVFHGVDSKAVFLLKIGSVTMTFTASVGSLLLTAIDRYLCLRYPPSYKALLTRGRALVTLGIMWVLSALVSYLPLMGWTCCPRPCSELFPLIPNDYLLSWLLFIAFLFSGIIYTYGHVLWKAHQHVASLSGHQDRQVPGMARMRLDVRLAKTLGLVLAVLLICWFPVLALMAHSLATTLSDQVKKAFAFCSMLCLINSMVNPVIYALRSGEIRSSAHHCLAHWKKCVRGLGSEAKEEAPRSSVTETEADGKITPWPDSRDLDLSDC
T1 sequence (P21554 whole entry): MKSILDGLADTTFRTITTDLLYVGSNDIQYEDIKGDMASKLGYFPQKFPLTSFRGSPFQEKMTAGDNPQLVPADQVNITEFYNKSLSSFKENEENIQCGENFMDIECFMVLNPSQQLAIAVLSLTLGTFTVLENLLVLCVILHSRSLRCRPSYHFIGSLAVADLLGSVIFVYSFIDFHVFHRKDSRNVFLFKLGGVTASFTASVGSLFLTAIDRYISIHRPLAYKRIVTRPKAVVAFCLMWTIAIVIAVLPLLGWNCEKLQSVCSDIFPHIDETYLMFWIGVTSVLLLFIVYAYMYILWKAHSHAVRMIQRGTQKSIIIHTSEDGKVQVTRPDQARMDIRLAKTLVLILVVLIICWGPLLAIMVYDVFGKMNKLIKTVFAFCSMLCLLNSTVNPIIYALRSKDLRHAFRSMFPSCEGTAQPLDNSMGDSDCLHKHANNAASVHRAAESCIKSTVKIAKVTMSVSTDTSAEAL

Compound | pIC50 (Cannabinoid receptor 1 [1]) | inhibition [2] [%] | Activity (Cannabinoid receptor 1 [3]) [%] | Activity [4] [%] | Activity (Cannabinoid receptor 1 [5])
CCc1c(C(=O)NC2CCN(Cc3ccccc3)C2)[nH]c2ccc(Cl)cc12 (configuration not stated) | 5.32 | -6.2 | < 30 | < 30 | –
CCN(CC)c1ccc(CCNC(=O)c2cc3cc(Cl)ccc3[nH]2)cc1 | 7.10 | 0.7 | < 30 | < 30 | Dose-dependent effect
CCCN(CCC)c1ccc(CCNC(=O)c2[nH]c3ccc(Cl)cc3c2CC)cc1 | 5.74 | – | < 30 | < 30 | –
CCCC(=O)Nc1ccc(CCNC(=O)c2[nH]c3ccc(Cl)cc3c2CC)cc1 | < 5.00 | 43 | < 30 | < 30 | –
CCc1c(C(=O)NCCc2ccc(N(CC)CC)cc2)[nH]c2ccc(Cl)cc12 | 6.32 | – | < 30 | < 30 | –
CCc1c(C(=O)NCCc2cccc(Cl)c2)[nH]c2ccc(Cl)cc12 | 6.08 | 24.8 | < 30 | < 30 | –
CCc1c(C(=O)NCCc2ccc(N(C)C)cc2)[nH]c2ccc(F)cc12 | 6.69 | – | < 30 | < 30 | Dose-dependent effect
CCc1c(C(=O)NCCc2ccccc2Cl)[nH]c2ccc(Cl)cc12 | 5.24 | 28.5 | < 30 | < 30 | –
CCN(CC)c1ccc(CCNC(=O)c2cc3cc(F)ccc3[nH]2)cc1 | 6.50 | – | < 30 | < 30 | –
O=C(NCCc1ccc(N2CCCCC2)cc1)c1cc2cc(F)ccc2[nH]1 | 6.50 | 20.8 | < 30 | < 30 | –
CCc1c(C(=O)NCCc2ccc(C(C)(C)C)cc2)[nH]c2ccc(Cl)cc12 | 5.61 | – | < 30 | < 30 | –
CCc1c(C(=O)NCCc2cccc(OC)c2)[nH]c2ccc(Cl)cc12 | 5.68 | -6 | < 30 | < 30 | –
CCc1c(C(=O)NCCc2ccc(OC)c(O)c2)[nH]c2ccc(Cl)cc12 | < 5.00 | -7 | < 30 | < 30 | –
CCCCCC(=O)Nc1ccc(CCNC(=O)c2[nH]c3ccc(Cl)cc3c2CC)cc1 | < 5.00 | 1 | < 30 | < 30 | –
CCc1c(C(=O)NCCc2ccc(N3CCCCC3)cc2)[nH]c2ccc(Cl)cc12 | 6.07 | – | < 30 | < 30 | Dose-dependent effect
CCc1c(C(=O)N2CCN(c3ccccc3)CC2)[nH]c2ccc(Cl)cc12 | < 5.00 | – | < 30 | < 30 | –
CCc1c(C(=O)Nc2cccc(-c3cccc(N(C)C)n3)c2)[nH]c2ccc(Cl)cc12 | < 5.00 | – | < 30 | < 30 | –

Compound | pIC50 (Cannabinoid receptor 1 [1]) | inhibition [2] [%] | Activity (Cannabinoid receptor 1 [3]) [%] | Activity [4] [%] | Activity (Cannabinoid receptor 1 [5])
CCc1c(C(=O)NCCc2cccc(N(C)C)c2)[nH]c2ccc(Cl)cc12 | < 5.00 | -3.7 | – | – | –
CCc1c(C(=O)NCCc2ccc(N3CCCCC3)cc2)[nH]c2ccc(F)cc12 | 6.22 | – | < 30 | < 30 | –
CCc1c(C(=O)NCCc2ccc(Cl)cc2)[nH]c2ccc(Cl)cc12 | 5.60 | -4.8 | < 30 | < 30 | –
CCc1c(C(=O)NCCc2ccc(Cl)c(Cl)c2)[nH]c2ccc(Cl)cc12 | 5.66 | -3.2 | < 30 | < 30 | –
CCc1c(C(=O)NCCc2ccc3c(c2)OCO3)[nH]c2ccc(Cl)cc12 | 5.36 | 25.8 | < 30 | < 30 | –
CCc1c(C(=O)NCCc2cccc(O)c2)[nH]c2ccc(Cl)cc12 | < 5.00 | -0.1 | < 30 | < 30 | –
Cc1c(C(=O)NCCc2ccc(N3CCCCC3)cc2)[nH]c2ccc(F)cc12 | 6.55 | -8.2 | < 30 | < 30 | –
CCc1c(C(=O)NCCc2ccc(N(CC)CC)cc2)[nH]c2ccc(F)cc12 | 6.44 | – | < 30 | < 30 | –
O=C(NCCc1ccc(N2CCCCC2)cc1)c1cc2cc(Cl)ccc2[nH]1 | 6.67 | 15 | < 30 | < 30 | –
CCc1c(C(=O)NCCc2ccc(NC(C)=O)cc2)[nH]c2ccc(Cl)cc12 | < 5.00 | -3.3 | < 30 | < 30 | –
CCc1c(C(=O)NCCc2ccc(N(C)C)cc2)[nH]c2ccc(Cl)cc12 | 6.10 | – | < 30 | < 30 | –
CCN(CC)c1ccc(CCNC(=O)c2[nH]c3ccc(F)cc3c2C)cc1 | 6.82 | – | < 30 | < 30 | –
CCc1c(C(=O)N2CCN(c3ccc(Cl)cc3)CC2)[nH]c2ccc(Cl)cc12 | < 5.00 | – | < 30 | < 30 | –
CCCCCCNc1ccc(CCNC(=O)c2[nH]c3ccc(Cl)cc3c2CC)cc1 | 5.44 | – | < 30 | < 30 | –
CCc1c(C(=O)NCCc2ccc([N+](=O)[O-])cc2)[nH]c2ccc(Cl)cc12 | 5.24 | 34.8 | < 30 | < 30 | –
CCc1c(C(=O)NCCc2ccc(OC)cc2)[nH]c2ccc(Cl)cc12 | 5.59 | – | < 30 | < 30 | –
CCc1c(C(=O)NCCc2ccccc2)[nH]c2ccc(Cl)cc12 | 5.50 | -6.2 | < 30 | < 30 | –

From ChEMBL document CHEMBL3399946, “Structure-activity relationships of substituted 1H-indole-2-carboxamides as CB1 receptor allosteric modulators” (Bioorg Med Chem, 2015)
